Assay results published in paper PMC7564327 (Acta Pharmaceutica Sinica. B, 2020).

What was measured:
Assay type in all cases: in vitro ADME
hOATP1B3 = target: T1, hOATP1B3 (Homo sapiens, UniProt Q9NPD5); assay: Inhibition of 3H-ES uptake in HEK293-hOATP1B3 cells; conditions: 100 μmol/L IPT, ISP; 100 μg/mL AD extract; substrate 3H-ES
T1 sequence (Q9NPD5 1-702): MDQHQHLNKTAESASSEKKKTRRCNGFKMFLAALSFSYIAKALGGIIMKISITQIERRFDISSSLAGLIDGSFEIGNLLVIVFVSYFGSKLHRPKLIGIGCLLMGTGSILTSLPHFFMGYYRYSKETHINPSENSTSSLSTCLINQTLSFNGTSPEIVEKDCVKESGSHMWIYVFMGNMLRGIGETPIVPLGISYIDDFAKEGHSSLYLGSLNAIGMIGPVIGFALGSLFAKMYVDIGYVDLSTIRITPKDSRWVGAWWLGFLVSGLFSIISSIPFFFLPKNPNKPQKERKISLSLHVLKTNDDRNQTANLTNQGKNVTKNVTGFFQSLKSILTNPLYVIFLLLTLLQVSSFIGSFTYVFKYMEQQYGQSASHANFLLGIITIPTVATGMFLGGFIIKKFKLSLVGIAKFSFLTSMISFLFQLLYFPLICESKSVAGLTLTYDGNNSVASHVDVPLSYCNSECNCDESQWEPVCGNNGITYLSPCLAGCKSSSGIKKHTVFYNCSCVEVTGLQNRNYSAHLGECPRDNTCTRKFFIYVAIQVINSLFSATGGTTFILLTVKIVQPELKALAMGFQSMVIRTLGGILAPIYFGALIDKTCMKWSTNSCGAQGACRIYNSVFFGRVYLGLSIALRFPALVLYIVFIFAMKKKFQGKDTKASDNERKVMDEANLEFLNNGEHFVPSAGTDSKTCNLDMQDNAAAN
How it was run: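 HEK293 cells stably overexpressing the human transporter, grown in DMEM with 10% FBS and penicillin/streptomycin at 5% CO₂, then seeded in 24-well plates and used at confluence. Cells incubated at 37 °C for 2 min with 50 nmol/L ³H-estrone sulfate, with or without test compound or extract; final DMSO below 0.5%. Stopped by three cold DPBS washes, lysed in 0.1 mol/L NaOH, and counted by liquid scintillation (DPM).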

hOATP2B1 = target: T2, hOATP2B1 (Homo sapiens, UniProt O94956); assay: Cellular uptake in HEK293-hOATP2B1 vs Mock cells; conditions: 100 μmol/L, substrate if >2-fold of wild type
T2 sequence (O94956 1-709): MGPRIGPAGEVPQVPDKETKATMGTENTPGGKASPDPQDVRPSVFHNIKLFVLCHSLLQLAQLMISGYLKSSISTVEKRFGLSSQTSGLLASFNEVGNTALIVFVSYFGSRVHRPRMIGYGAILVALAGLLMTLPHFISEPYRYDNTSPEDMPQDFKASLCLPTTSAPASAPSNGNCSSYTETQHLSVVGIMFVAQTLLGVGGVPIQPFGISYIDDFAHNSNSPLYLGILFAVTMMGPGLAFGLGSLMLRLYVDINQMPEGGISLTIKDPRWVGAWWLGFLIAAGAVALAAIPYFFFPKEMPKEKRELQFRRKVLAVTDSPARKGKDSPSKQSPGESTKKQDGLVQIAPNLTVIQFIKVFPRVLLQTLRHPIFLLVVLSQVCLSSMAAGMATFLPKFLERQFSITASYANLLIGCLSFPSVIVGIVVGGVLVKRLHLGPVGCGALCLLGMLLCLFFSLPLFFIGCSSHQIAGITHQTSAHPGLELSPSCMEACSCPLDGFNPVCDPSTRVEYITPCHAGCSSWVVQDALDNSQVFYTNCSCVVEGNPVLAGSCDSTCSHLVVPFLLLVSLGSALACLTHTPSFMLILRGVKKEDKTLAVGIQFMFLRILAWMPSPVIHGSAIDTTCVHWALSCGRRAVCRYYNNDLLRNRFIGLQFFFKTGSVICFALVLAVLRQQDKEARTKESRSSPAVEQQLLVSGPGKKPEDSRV

hOATP1B1 = target: T3, hOATP1B1 (Homo sapiens, UniProt Q9Y6L6); assay: Cellular uptake and kinetics in HEK293-hOATP1B1 vs Mock cells; conditions: 100 μmol/L
T3 sequence (Q9Y6L6 1-691): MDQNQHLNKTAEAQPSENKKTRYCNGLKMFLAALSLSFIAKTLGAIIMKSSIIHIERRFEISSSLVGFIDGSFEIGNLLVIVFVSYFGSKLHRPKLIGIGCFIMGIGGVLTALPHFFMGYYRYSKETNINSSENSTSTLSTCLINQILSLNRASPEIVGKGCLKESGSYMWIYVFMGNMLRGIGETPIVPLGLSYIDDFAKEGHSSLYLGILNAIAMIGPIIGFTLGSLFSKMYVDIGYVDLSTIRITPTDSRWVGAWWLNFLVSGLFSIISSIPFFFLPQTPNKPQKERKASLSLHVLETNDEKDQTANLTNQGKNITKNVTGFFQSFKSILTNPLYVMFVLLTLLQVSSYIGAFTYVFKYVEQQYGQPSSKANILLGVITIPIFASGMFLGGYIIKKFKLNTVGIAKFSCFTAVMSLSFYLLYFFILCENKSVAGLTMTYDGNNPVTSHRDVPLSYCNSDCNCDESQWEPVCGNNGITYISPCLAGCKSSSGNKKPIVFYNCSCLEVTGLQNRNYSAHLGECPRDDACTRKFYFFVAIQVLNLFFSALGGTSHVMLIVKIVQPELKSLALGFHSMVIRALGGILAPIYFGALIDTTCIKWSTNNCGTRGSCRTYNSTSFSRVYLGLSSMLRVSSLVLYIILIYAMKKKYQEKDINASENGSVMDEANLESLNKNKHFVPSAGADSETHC

Row | Structure (SMILES) | inhibition to hOATP1B3 (hOATP1B3) | accumulation in HEK293-hOATP2B1 vs HEK293 wild type (hOATP2B1) | accumulation in hOATP1B1-overexpressed cell lines compared to wild type (hOATP1B1)
1 | CC(C)=CCOc1c2ccoc2cc2oc(=O)ccc12 [ISP, isoimperatorin] | weak or no inhibition | less than 2 fold | could largely accumulate
2 | CC(C)=CCOc1c2occc2cc2ccc(=O)oc12 [IPT, imperatorin] | weak or no inhibition | less than 2 fold | could largely accumulate
